Data from ChEMBL document CHEMBL1123945, “Dimethylsulfonium and thiolanium analogues of the muscarinic agent oxotremorine” (J Med Chem, 1988).

How the values were obtained:
Cavia porcellus [1] = organism: Cavia porcellus; assay: In vitro muscarinic activity was measured on isolated guinea pig ileum; assay type: functional
Outline: (§1)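 Guinea pig ileum segments in Tyrode solution pH 7.4, 37 °C, with 0.3 mM hexamethonium. Isotonic contractions at 1 g tension. Cumulative concentration–response curves, concentration raised stepwise by a factor of 2.15. Means ± SE over tissues.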

[2] = In vitro nicotinic activity was measured on frog rectus abdominis; assay type: functional, tissue-based, Rectus abdominis muscle
Outline: (§2)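 Frog rectus abdominis in aerated Clark-Ringer solution pH 7.4 at 22 °C. Noncumulative concentration–response curves, 5 min exposure per concentration. Isotonic contractions recorded.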

Cavia porcellus [3] = organism: Cavia porcellus; assay: Relative efficacy of compound was determined in guinea pig iluem; assay type: functional
Cavia porcellus [4] = organism: Cavia porcellus; assay: Dissociation constant of the drug-receptor complex was measured in guinea pig urinary bladder; assay type: functional
[5] = (§3) Acute toxicity was measured in mice; assay type: organism-based; conditions: mouse, in vivo
Outline: (§4)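 Male Swiss-Webster mice, 24-30 g. Drug dissolved in 0.9% NaCl, given iv in the tail. LD50 estimated by the up-and-down method, using six or more animals per determination. Mortality counted at 1 h.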

[6] = target: Muscarinic acetylcholine receptor; assay: Binding affinity to Muscarinic acetylcholine receptor in rat cerebral cortex; assay type: tissue-based
[7] = Equipotent molar ratio measured on frog rectus abdominis; assay type: functional, Rectus abdominis muscle; outline: as §2
[8] = The equipotent molar ratio (EPMR) relative to oxotremorine on isolated guinea pig; assay type: functional; conditions: in the assay text read “relative to carbachol” for “relative to oxotremorine”; outline: as §1
Cavia porcellus [9] = organism: Cavia porcellus; assay: Dissociation constant of the drug-receptor complex was measured in guinea pig ileum; assay type: functional
Cavia porcellus [10] = organism: Cavia porcellus; assay: In vitro muscarinic activity was measured on isolated guinea pig urinary bladder; assay type: functional
Outline: (§5)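 Guinea pig urinary bladder strips in Tyrode solution pH 7.4, 37 °C, containing 0.3 mM hexamethonium. Isotonic recording at 1 g tension. Cumulative concentration–response curves, concentration raised stepwise by a factor of 3.16.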

Cavia porcellus [11] = organism: Cavia porcellus; assay: Relative efficacy of compound was determined in guinea pig urinary bladder; assay type: functional
Mus musculus = assay: Sialalogic activity was measured in mice after intravenous administration; assay type: functional
Outline: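 Male Swiss-Webster mice (24–30 g). Drugs in 0.9% NaCl given iv in the tail. Salivation was scored by blotting the mouth onto absorbent tissue during the first 10 min. ED50 by the up-and-down method, six or more animals per determination.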

[12] = target: T1, Muscarinic acetylcholine receptor (Rattus norvegicus) (UniProt P08482+P08483+P08485+P08911+P10980); assay: Percentage of high affinity sites was determined in rat cerebral cortex; assay type: tissue-based
[13] = target: T1, Muscarinic acetylcholine receptor (Rattus norvegicus); assay: Low affinity dissociation constant to Muscarinic acetylcholine receptor in rat cerebral cortex; assay type: tissue-based
[14] = target: T1, Muscarinic acetylcholine receptor (Rattus norvegicus); assay: High affinity dissociation constant to Muscarinic acetylcholine receptor in rat cerebral cortex; assay type: tissue-based
[15] = The equipotent molar ratio (EPMR) relative to oxotremorine on isolated guinea urinary bladder; assay type: functional; conditions: in the assay text read “relative to carbachol” for “relative to oxotremorine”; outline: as §5
[16] = as §3; conditions: mouse, in vivo; outline: as §4
Cavia porcellus [17] = organism: Cavia porcellus; assay: Relative efficacy of compound was determined was determined in guinea pig bladder; assay type: functional
[18] = Equipotent molar ratio (EPMR) was measured on frog rectus abdominis; assay type: functional, Rectus abdominis muscle; outline: as §2
[19] = Ratio of equipotent molar ratio (EPMR) of frog rectus to EPMR of guinea pig ileum; assay type: functional

SMILES | EC50 (Cavia porcellus [1]) [nM] | EC50 [2] [µM] | Efficacy (Cavia porcellus [3]) | Kd (Cavia porcellus [4]) [µM] | LD50 [5] [µmol/kg] | IC50 [6] [µM] | Ratio [7] | Ratio [8] | Kd (Cavia porcellus [9]) [nM] | EC50 (Cavia porcellus [10]) [nM] | Efficacy (Cavia porcellus [11]) | ED50 (Mus musculus) [µmol/kg] | Binding [12] [%] | KL [13] [µM] | KH [14] [µM] | Ratio [15] | LD50 [16] [µmol/kg] | Efficacy (Cavia porcellus [17]) | Ratio [18] | Ratio [19]
O=C1CCC(=O)N1CC#CC[S+]1CCCC1.[Cl-] | 7900 | 66.2 | 0.0061 | 13.1 | 3.5 | 3.3 | 18 | 81 | 7500 |  |  |  |  |  |  |  |  |  |  | 
O=C1CCCN1CC#CC[S+]1CCCC1.[Cl-] | 250 | 5 | 0.054 | 1.1 | 2.2 | 0.31 | 1.4 | 2.1 | 1300 | 1200 | 0.057 | 0.35 | 37 | 0.99 | 0.069 | 2.3 |  |  |  | 
C[N+](C)(C)CCOC(N)=O.[Cl-] [CARBACHOL] |  | 3.8 | 1 |  |  |  |  |  |  |  | 1 | 0.083 |  |  |  |  | 1.7 |  |  | 
C[S+](C)CC#CCN1C(=O)CCC1=O.[Cl-] | 410 | 2600 | 0.11 | 5.9 | 70 | 5.4 | 692 | 4.1 | 6900 | 1700 | 0.15 | 0.48 | 27.4 | 12.7 | 0.19 | 3.7 |  |  |  | 
C[N+](C)(C)CC#CCN1CCCC1=O.[I-] [OXOTREMORINE METHIODIDE] | 23 |  | 0.95 | 4.3 | 1 | 1.2 | 2.1 |  | 2900 | 370 | 0.88 | 0.058 | 31.3 | 5.4 | 0.019 |  |  |  |  | 
C[S+](C)CC#CCN1CCCC1=O.[Cl-] | 29 | 29 | 0.41 | 1.3 | 2.8 | 0.8 |  | 0.24 | 1500 | 200 |  | 0.024 | 28.4 | 2.2 | 0.011 | 0.32 |  | 0.48 | 8.1 | 33.8
